Data on one compound can be found in ChEMBL document CHEMBL4028911, “Discovery of a Small-Molecule Bromodomain-Containing Protein 4 (BRD4) Inhibitor That Induces AMP-Activated Protein Kinase-Modulated Autophagy-Associated Cell Death in Breast Cancer” (J Med Chem, 2017).

For experiment [1], the target named is T1, Bromodomain-containing protein 4 (Homo sapiens, UniProt O60885). As to the kind of experiment: Inhibition of BRD4 in human MCF7 cells assessed as downregulation of AKT phosphorylation at ser473 at 1.5 uM measured up to 36 hrs by Western blot analysis. It counts as cell-based. The method in brief: (§1)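 MCF-7 (1.5 μM) or MDA-MB-231 (3 μM) cells treated for indicated times. Adherent and floating cells lysed in RIPA with 1 mM PMSF. Equal protein run on 10-15% SDS-PAGE, blotted to PVDF, blocked in milk or BSA, HRP/ECL detection. β-actin loading control.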

Experiment [2] deals with T1, Bromodomain-containing protein 4. As to the kind of experiment: Inhibition of BRD4 in human MDA-MB-231 cells assessed as induction of AMPKalpha phosphorylation at thr172 at 3 uM in presence of ATG5 siRNA by Western blot analysis. It is filed as cell-based. The method in brief:
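Cells given 50 nM ATG5 or negative-control siRNA (Lipofectamine RNAiMAX) and used 48 h later, then exposed to 1.5 μM (MCF-7) or 3 μM (MDA-MB-231). p-AMPKα analysed by western blot with β-actin loading control.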

Experiment [3] has the same target. As to the kind of experiment: Inhibition of BRD4 in human MCF7 cells assessed as reduction in ULK1 protein expression at 1.5 uM up to 36 hrs by Western blot analysis. It counts as cell-based. The method in brief: as §1
A general note: In western blotting, separated proteins are transferred to a membrane and probed.

The test system of experiment [4] is MDA-MB-231. As to the kind of experiment: Induction of autophagy in human MDA-MB-231 cells assessed as assessed as cytoplasmic vacuolization. It is filed as functional, cell-based.
Experiment [5] relates to MCF7. As to the kind of experiment: Antitumor activity against CM-Dil-labeled human MCF7 cells implanted in transgenic zebrafish embryos assessed as tumor growth inhibition at 12.5 to 50 uM dosed via sterile dechlorinated tap water and measured on fifth day after implantation by fluorescence assay. It counts as functional, organism-based.
The test system of experiment [6] is MDA-MB-231. As to the kind of experiment: Antitumor activity against human MDA-MB-231 cells xenografted in nude BALB/c mouse assessed as tumor growth inhibition at 25 to 100 mg/kg, ig administered once a day for 27 days measured every 3 days relative to control. It is filed as functional. The method in brief: (§2)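 Female BALB/c nude mice, 6-8 weeks, 20-22 g, injected subcutaneously with 5×10^6 MCF-7 or MDA-MB-231 cells. At 100 mm³ tumor volume (V = L×W²/2), split into four groups: 25, 50 or 100 mg/kg intragastric once daily for 24 or 27 days, or vehicle. Tumor volume and body weight measured every 3 days; tumors excised and weighed at end. MCF-7 n=7, MDA-MB-231 n=6 per group.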
On the technique in general: In xenograft studies the graft and the host belong to different species.

The subject of experiment [7] is MCF7. As to the kind of experiment: Antitumor activity against human MCF7 cells xenografted in nude BALB/c mouse assessed as reduction in tumor weight at 25 to 100 mg/kg, ig administered once a day for 24 days measured every 3 days relative to control. It is filed as functional, organism-based. The method in brief:
as §2

The test system of experiment [8] is MDA-MB-231. As to the kind of experiment: Induction of autophagy in human MDA-MB-231 cells assessed as increase in LC3B puncta at 3 uM after 24 hrs by DAPI-staining based immunocytochemistry. It counts as functional, cell-based. The method in brief:
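MDA-MB-231 cells treated with 3 μM for 24 h. Blocked in PBS with 1.5% goat serum, anti-LC3B (1:200 in PBS/1% BSA) overnight at 4 °C, then FITC secondary 1 h at room temperature. DAPI counterstain; LC3B puncta scored by fluorescence microscopy.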

Active and inactive are the calls of the source. The rule behind the calls is not given here.

Take `Cc1cc(-c2nc3sc4c(c3c(=O)[nH]2)CCN(C)C4)cc(C)c1O`: the inhibition entry in experiment [1], in experiment [2] and in experiment [3] was “Active” throughout. Also, the result in the experiment on MDA-MB-231 [4], in the experiment on MCF7 [7] and with MDA-MB-231 [8] was Active. Besides, in the experiment with MCF7 [5], the TGI entry was “Active”. The TGI with MDA-MB-231 [6] amounted to 76%.
